The text below walks through data of ChEMBL document CHEMBL4321820, “Identification and Optimization of Mechanism-Based Fluoroallylamine Inhibitors of Lysyl Oxidase-like 2/3” (J Med Chem, 2019).

A short description of data set [1]: Prodrug conversion in BALB/c mouse plasma assessed as 1-[4-amino-2-fluoro-but-2-enyl]-3-[3-(dimethylsulfamoyl)phenyl]-2-methyl-indole-5-carboxylic acid hydrochloride formation at 20 mg/kg, po administered via gavage by HPLC-MS/MS analysis. Format: ADME, organism-based. The settings on record: in vivo. The essentials:
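Male BALB/c mice dosed by oral gavage at 20 mg/kg (n=3); plasma prodrug and released free acid quantified by LC-MS/MS; each point the mean of 3 animals.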

Data set [2] has as its system Mus musculus. Briefly: Effect on plasma ALT level in CCl4-induced BALB/c mouse model of liver fibrosis at 5 to 15 mg/kg, po administered once daily at week 4 to 6. The class given is ADME, organism-based. The following applies: in vivo. The essentials:
(§1)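 CCl4 liver fibrosis in female BALB/c mice: CCl4 i.p. (1 mL/kg 25% in olive oil) twice weekly for 6 weeks, sacrifice 48 h after final injection. Oral once-daily dosing weeks 1-6 or weeks 4-6; imatinib 50 mg/kg daily weeks 1-6. ALT and AST measured in plasma.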

Data set [3] has as its system Mus musculus. Nature of the data set: Effect on plasma ALT level in CCl4-induced BALB/c mouse model of liver fibrosis at 15 mg/kg, po administered once daily for 6 weeks. The class given is ADME, organism-based. The settings on record: in vivo, 1008 h. The essentials: as §1
Data set [4] is described as follows: Stability in rat plasma assessed as half life.
A short description of data set [5]: Protein binding in human plasma. The settings on record: read-out: PPB (converted). The class given is ADME, cell-free.
A short description of data set [6]: Stability in rat microsomes assessed as half life. Format: ADME, Microsome.
Data set [7] is described as follows: Oral bioavailability in mouse. The class given is ADME, organism-based. The following applies: in vivo.
Data set [8] in a line: Stability in dog plasma assessed as half life.
Data set [9] is described as follows: Stability in dog microsomes assessed as half life. The class given is ADME, Canis lupus familiaris, Microsome.
A short description of data set [10]: Stability in dog plasma assessed as half life. The class given is ADME, cell-free, Canis lupus familiaris.
In the next data set the target is T1, Lysyl oxidase homolog 2 (Homo sapiens, UniProt Q9Y4K0).
T1 sequence (Q9Y4K0 whole entry): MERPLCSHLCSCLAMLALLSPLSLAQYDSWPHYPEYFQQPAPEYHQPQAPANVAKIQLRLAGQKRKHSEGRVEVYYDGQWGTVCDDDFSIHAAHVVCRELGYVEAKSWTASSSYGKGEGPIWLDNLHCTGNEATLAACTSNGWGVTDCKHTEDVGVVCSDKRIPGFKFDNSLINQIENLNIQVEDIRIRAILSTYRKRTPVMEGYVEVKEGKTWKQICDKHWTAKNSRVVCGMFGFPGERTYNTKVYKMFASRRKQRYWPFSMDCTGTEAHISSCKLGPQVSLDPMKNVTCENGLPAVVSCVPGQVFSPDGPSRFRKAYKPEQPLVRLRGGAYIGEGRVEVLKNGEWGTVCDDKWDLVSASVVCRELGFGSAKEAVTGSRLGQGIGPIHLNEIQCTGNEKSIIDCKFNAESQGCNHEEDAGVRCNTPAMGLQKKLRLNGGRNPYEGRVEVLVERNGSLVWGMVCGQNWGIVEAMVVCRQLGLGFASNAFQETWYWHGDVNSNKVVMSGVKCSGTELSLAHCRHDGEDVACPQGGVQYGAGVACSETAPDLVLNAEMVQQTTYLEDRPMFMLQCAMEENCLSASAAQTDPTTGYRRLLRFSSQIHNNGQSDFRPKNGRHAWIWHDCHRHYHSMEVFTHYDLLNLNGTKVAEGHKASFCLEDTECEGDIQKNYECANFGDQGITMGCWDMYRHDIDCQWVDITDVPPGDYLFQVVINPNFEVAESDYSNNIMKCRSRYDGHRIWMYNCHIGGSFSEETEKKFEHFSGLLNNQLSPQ
Briefly: Time-dependent inhibition of recombinant human C-terminal His-tagged […] (1-774 residues) expressed in mouse myeloma cells assessed as apparent inhibition constant using putrescine as substrate by kitz-wilson plot analysis. The essentials:
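Recombinant human LOXL2 preincubated with inhibitor for varying times at 37 °C, then 5 mM putrescine added with 120 µM Amplex Red and 1.5 U/mL HRP. Buffer was 1.2 M urea, 50 mM sodium borate, pH 8.2. Fluorescence read every 2.5 min for 30 min. Apparent Ki and kinact derived by Kitz–Wilson analysis.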

A further data set deals with T2, Lysyl oxidase homolog 3 (Homo sapiens, UniProt P58215).
T2 sequence (P58215 whole entry): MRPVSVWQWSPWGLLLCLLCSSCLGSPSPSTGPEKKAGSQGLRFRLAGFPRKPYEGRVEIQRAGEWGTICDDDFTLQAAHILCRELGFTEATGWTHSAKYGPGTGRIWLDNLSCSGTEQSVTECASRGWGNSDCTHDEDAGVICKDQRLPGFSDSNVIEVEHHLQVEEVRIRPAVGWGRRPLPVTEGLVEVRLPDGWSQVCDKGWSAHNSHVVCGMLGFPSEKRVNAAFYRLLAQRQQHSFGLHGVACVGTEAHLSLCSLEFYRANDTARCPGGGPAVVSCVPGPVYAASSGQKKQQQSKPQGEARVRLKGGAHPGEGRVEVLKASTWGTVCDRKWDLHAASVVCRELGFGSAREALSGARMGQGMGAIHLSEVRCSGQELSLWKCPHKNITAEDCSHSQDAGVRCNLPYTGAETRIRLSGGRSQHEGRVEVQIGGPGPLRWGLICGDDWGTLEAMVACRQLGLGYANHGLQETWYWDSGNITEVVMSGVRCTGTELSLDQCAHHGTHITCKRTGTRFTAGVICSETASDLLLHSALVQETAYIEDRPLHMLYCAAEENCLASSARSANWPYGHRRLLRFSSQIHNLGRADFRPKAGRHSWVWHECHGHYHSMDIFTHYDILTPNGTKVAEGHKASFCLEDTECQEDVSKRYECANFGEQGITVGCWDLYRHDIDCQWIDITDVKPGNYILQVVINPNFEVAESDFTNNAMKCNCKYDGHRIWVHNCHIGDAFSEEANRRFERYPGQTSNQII
Briefly: Inhibition of recombinant C-terminal His-tagged human LOXL3 (1 to 753 residues) expressed in CHO cells using putrescine as substrate preincubated with enzyme for 30 mins followed by substrate addition and measured every 2.5 mins for 30 mins by Amplex-Red oxidation assay. The essentials: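 Recombinant human LOXL3 or LOXL4 preincubated 30 min at 37 °C with compound in 1.2 M urea/50 mM borate pH 8.2, then Amplex Red (120 µM)/HRP (1.5 U/mL) with 2 mM putrescine; fluorescence read every 2.5 min for 30 min.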

A value given as a limit tells only on which side of the number the result lay.

For `CCOC(=O)c1ccc2c(c1)c(-c1cccc(S(=O)(=O)N(C)C)c1)c(C)n2C/C(F)=C/CN.Cl`, the Drug metabolism result in data set [1] was “Metabolite_Detected”. The Activity result with Mus musculus [2] and in the data set with Mus musculus [3] was “Non-Toxic” in each case.

Take `Cc1c(-c2cccc(S(=O)(=O)N(C)C)c2)c2cc(C(=O)O)ccc2n1C/C(F)=C/CN.Cl`: the half-life in data set [4] is over 2 h; in [6], over 1.5 h; in data set [8], over 2 h; in [9], over 1.5 h; in [10] it was over 2 h. The fraction unbound in data set [5] is 0.08. Moreover, the bioavailability in data set [7] was under 1%. The Ki on Lysyl oxidase homolog 2 amounted to 83 nM. Further, the IC50 on Lysyl oxidase homolog 3 was 16 nM.
